Measured values collected from several papers.
Target: Protein kinase C eta type (PRKCH, Homo sapiens, UniProt P24723)

| SMILES | assay | setting | remaining binding |
| --- | --- | --- | --- |
| Cc1cnn2ncc(-c3ccnc(N(C)C)n3)c2c1 | binding | 1 µM | 100% |
| CCCOc1ccc([C@@H]2[C@@H](C(=O)O)[C@H](c3ccc4c(c3)OCO4)CN2CC(=O)Nc2c(CC)cccc2CC)cc1 | cell-free assay, competition with immobilised ligand | 1 µM | 100% |
| C[C@@H](c1ccc(-n2cnc3c(N)ncnc32)cc1)N1CCc2nn(C)c(Cc3ccccc3)c2C1=O | binding, competition with immobilised ligand | 0.1 µM | 100% |
| CN(C)c1ncnc(-c2ccc3nc(Nc4cc(CN5CCN(C(=O)CC(F)(F)F)CC5)ccn4)[nH]c3c2)c1Cl | cell-free assay, competition with immobilised ligand | 1 µM | 100% |
| O=C(NCCCN1CCOCC1)c1ccc(Nc2nccc(-c3cc4ccccc4s3)n2)cc1 | binding, competition with immobilised ligand | 1 µM | 84% |
| CNC(=O)[C@@H]1CC[C@@H](n2c(-c3ccc4cnccc4c3)nc3ccc(C(=O)NCc4cccc(C(N)=O)c4)cc32)C1 | binding, competition with immobilised ligand | 1 µM | 100% |
| CN(c1nccc(-c2cnn3ncccc23)n1)C1CC1 | binding | 1 µM | 100% |
| O=C(c1ccc(Nc2nccc(-c3cc4ccccc4s3)n2)cc1)N1CCC(N2CCCC2)CC1 | binding, competition with immobilised ligand | 1 µM | 74% |
| CN(C)CC#Cc1ccc(OCCCc2sc(N3CCc4cccc(C(=O)Nc5nc6ccccc6s5)c4C3)nc2C(=O)O)c(F)c1 | cell-free assay, competition with immobilised ligand | 1 µM | 74% |
| CN(C)c1nccc(-c2cnc3ncccn23)n1 | binding | 1 µM | 100% |
| O=C(NCCCN1CCOCC1)c1ccc(Nc2ncc(Cl)c(-c3ccc(Cl)s3)n2)cc1 | binding, competition with immobilised ligand | 1 µM | 100% |
| COc1cnc(Nc2cccc(S(N)(=O)=O)c2)nc1N1CCN(c2ccccc2)C(=O)C1 | binding, competition with immobilised ligand | 1 µM | 95% |
| CN(C)c1nccc(-c2cnn3ncccc23)n1 | binding | 1 µM | 100% |
| O=C(NCC1CCOCC1)c1n[nH]cc1NC(=O)c1c(F)cccc1F | binding, competition with immobilised ligand | 1 µM | 92% |
| CCCCN(CCCC)C(=O)CN1C[C@H](c2cc(OC)c3c(c2)OCO3)[C@@H](C(=O)O)[C@@H]1CC(C)(C)CCC | cell-free assay, competition with immobilised ligand | 1 µM | 100% |
| Nc1ncc2c(n1)-c1c([nH]c3ccc(C#CC4CC4)cc13)CCCC2 | binding, competition with immobilised ligand | 1 µM | 100% |
| COc1cc(-c2cn(C3CCc4c(F)cccc4N(CC(F)(F)F)C3=O)nn2)ccc1-n1cnc(C)c1 (stereo not shown) | cell-free assay, competition with immobilised ligand | 1 µM | 100% |
| CC1CCCN1c1nccc(-c2cnn3ncccc23)n1 (stereo not shown) | binding | 1 µM | 100% |
| CCS(=O)(=O)c1cc2cc(C[C@@](O)(CC(C)(C)c3ccc(F)cc3C(N)=O)C(F)(F)F)[nH]c2cn1 | cell-free assay, competition with immobilised ligand | 1 µM | 100% |
| c1cnn2ncc(-c3ccnc(N4CCC45COC5)n3)c2c1 | binding | 1 µM | 88% |
| COc1ccc2c(c1)O[C@@H](c1ccc(OC)c(OC)c1)C[C@H]2NC(=O)C1(c2ccc3c(c2)OC(F)(F)O3)CC1 | cell-free assay, competition with immobilised ligand | 1 µM | 96% |
| N[C@H]1CCN(c2nccc(-c3cnn4ncccc34)n2)C1 | binding | 1 µM | 88% |
